From ChEMBL document CHEMBL1921792, “Synthesis and anticonvulsant activity of trans- and cis-2-(2,6-dimethylphenoxy)-N-(2- or 4-hydroxycyclohexyl)acetamides and their amine analogs” (Bioorg Med Chem, 2011)

Experiments:
[1] = tested on: Rattus norvegicus; test: Neurotoxicity in rat assessed as neurological deficit at 125 mg/kg, po after 4 hrs; format: toxicity, organism-based; parameters: dose 125 mg/kg, route oral; conditions: in vivo
Outline: (§1)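 Rats given the compound, suspended in 0.5% methylcellulose, by the stated route and dose. Neurological deficit was recorded at the listed times as ataxia and loss of placing response and muscle tone. Reported as number of rats showing toxicity/number tested.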

[2] = tested on: Mus musculus; test: Neurotoxicity in mouse assessed as inability to maintain equilibrium on rotarod at 30 mg/kg, ip after 0.5 hrs by rotarod test; format: toxicity, organism-based; parameters: dose 30 mg/kg, route intraperitoneal; conditions: in vivo
Outline: (§2)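 Drug given ip to mice as a suspension in 0.5% methylcellulose. At the stated time after dosing, each mouse was placed on a 1 inch knurled rod turning at 6 rpm. Neurotoxicity = inability to stay balanced at least 1 min in each of three trials. Scored as animals toxic/animals tested in small groups.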

[3] = tested on: Rattus norvegicus; test: Neurotoxicity in rat assessed as neurological deficit at 30 mg/kg, po after 1 hr […]; format: toxicity, organism-based; parameters: dose 30 mg/kg, route oral; conditions: in vivo; outline: as §1
[4] = organism: Mus musculus; test: Protective index, ratio of TD50 for neurotoxicity in mouse to ED50 for inhibition of maximal electroshock-induced seizures in mouse; format: functional
[5] = tested on: Mus musculus; test: Neurotoxicity in mouse assessed as inability to maintain equilibrium on rotarod at 130 mg/kg, ip after 0.25 hrs using rotarod test; format: toxicity, organism-based; parameters: dose 130 mg/kg, route intraperitoneal; conditions: in vivo; outline: as §2
[6] = tested on: Rattus norvegicus; test: Neurotoxicity in rat assessed as neurological deficit at 500 mg/kg, po after 0.5 hrs; format: toxicity, organism-based; parameters: dose 500 mg/kg, route oral; conditions: in vivo; outline: as §1
[7] = tested on: Mus musculus; test: Neurotoxicity in mouse assessed as inability to maintain equilibrium on rotarod at 130 mg/kg, ip after 1 hr by rotarod test; format: toxicity, organism-based; parameters: dose 130 mg/kg, route intraperitoneal; conditions: in vivo; outline: as §2
[8] = tested on: Rattus norvegicus; test: Neurotoxicity in rat assessed as neurological deficit at 125 mg/kg, po after 6 hrs; format: toxicity, organism-based; parameters: dose 125 mg/kg, route oral; conditions: in vivo; outline: as §1
[9] = tested on: Rattus norvegicus; test: Anticonvulsant activity in po dosed rat assessed as protection against maximal electric shock-induced seizures; format: functional
[10] = tested on: Rattus norvegicus; test: Neurotoxicity in rat assessed as neurological deficit at 500 mg/kg, po after 8 hrs; format: toxicity, organism-based; parameters: dose 500 mg/kg, route oral; conditions: in vivo
Outline: (§3)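 Rats dosed orally with test agent suspended in 0.5% methylcellulose and observed for up to 24 h (time-to-peak-effect design). Neurological deficit was scored as ataxia with loss of placing response and muscle tone. Two rats per dose per time point; results given as number toxic/number tested.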

[11] = tested on: Rattus norvegicus; test: Neurotoxicity in rat assessed as neurological deficit at 250 mg/kg, po after 0.25 hrs; format: toxicity, organism-based; parameters: dose 250 mg/kg, route oral; conditions: in vivo; outline: as §1
[12] = tested on: Mus musculus; test: Neurotoxicity in mouse assessed as inability to maintain equilibrium on rotarod at 30 mg/kg, ip after 4 hrs by rotarod test; format: toxicity, organism-based; parameters: dose 30 mg/kg, route intraperitoneal; conditions: in vivo; outline: as §2
[13] = tested on: Rattus norvegicus; test: Neurotoxicity in rat assessed as neurological deficit at 500 mg/kg, po after 0.25 hrs; format: toxicity, organism-based; parameters: dose 500 mg/kg, route oral; conditions: in vivo; outline: as §1
[14] = tested on: Rattus norvegicus; test: Neurotoxicity in rat assessed as neurological deficit at 500 mg/kg, po after 1 hr; format: toxicity, organism-based; parameters: dose 500 mg/kg, route oral; conditions: in vivo; outline: as §1
[15] = tested on: Mus musculus; test: Neurotoxicity in mouse assessed as inability to maintain equilibrium on rotarod at 130 mg/kg, ip after 0.5 hrs using rotarod test; format: toxicity, organism-based; parameters: dose 130 mg/kg, route intraperitoneal; conditions: in vivo; outline: as §2
[16] = Neurotoxicity in ip dosed mouse assessed as inability to maintain equilibrium on rotarod by rotarod test; format: toxicity, organism-based; conditions: in vivo
Outline: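 Mice dosed ip with a suspension in 0.5% methylcellulose, then placed on a 1 inch knurled plastic rod rotating at 6 rpm. Toxicity = failure to keep equilibrium for at least 1 min in each of three trials.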

[17] = tested on: Rattus norvegicus; test: Anticonvulsant activity in po dosed rat assessed as time to show peak effect of protection against maximal electric shock-induced seizures; format: functional
Outline: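 Time-to-peak-effect assay: MES protection read at 0.25–4 h after dosing. Mice ip (60–130 mg/kg), rats po (15 or 30 mg/kg) or ip (30 mg/kg). Groups of 4–8; result is protected/tested.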

[18] = tested on: Rattus norvegicus; test: Neurotoxicity in rat assessed as neurological deficit at 30 mg/kg, po after 2 hrs […]; format: toxicity, organism-based; parameters: dose 30 mg/kg, route oral; conditions: in vivo; outline: as §1
[19] = tested on: Rattus norvegicus; test: Neurotoxicity in rat assessed as neurological deficit at 250 mg/kg, po after 8 hrs; format: toxicity, organism-based; parameters: dose 250 mg/kg, route oral; conditions: in vivo; outline: as §1
[20] = tested on: Rattus norvegicus; test: Neurotoxicity in rat assessed as neurological deficit at 62.5 mg/kg, po after 0.25 hrs; format: toxicity, organism-based; parameters: dose 62.5 mg/kg, route oral; conditions: in vivo; outline: as §3
[21] = tested on: Rattus norvegicus; test: Neurotoxicity in rat assessed as neurological deficit at 30 mg/kg, po after 4 hrs by rotarod test; format: toxicity, organism-based; parameters: dose 30 mg/kg, route oral; conditions: in vivo; outline: as §1
[22] = tested on: Mus musculus; test: Anticonvulsant activity in ip dosed mouse assessed as protection against maximal electric shock-induced seizures; format: functional; conditions: Mus musculus, ip; read-out: ED50
[23] = tested on: Rattus norvegicus; test: Neurotoxicity in rat assessed as neurological deficit at 125 mg/kg, po after 0.5 hrs; format: toxicity, organism-based; parameters: dose 125 mg/kg, route oral; conditions: in vivo; outline: as §1
[24] = organism: Rattus norvegicus; test: Protective index, ratio of TD50 for neurotoxicity in rat to ED50 for inhibition of maximal electroshock-induced seizures in rat; format: functional
[25] = tested on: Rattus norvegicus; test: Neurotoxicity in rat assessed as neurological deficit at 62.5 mg/kg, po after 1 hr; format: toxicity, organism-based; parameters: dose 62.5 mg/kg, route oral; conditions: in vivo; outline: as §3
[26] = tested on: Mus musculus; test: Neurotoxicity in mouse assessed as inability to maintain equilibrium on rotarod at 130 mg/kg, ip after 2 hrs using rotarod test; format: toxicity, organism-based; parameters: dose 130 mg/kg, route intraperitoneal; conditions: in vivo; outline: as §2
[27] = tested on: Rattus norvegicus; test: Neurotoxicity in rat assessed as neurological deficit at 62.5 mg/kg, po after 6 hrs; format: toxicity, organism-based; parameters: dose 62.5 mg/kg, route oral; conditions: in vivo; outline: as §3

Cc1cccc(C)c1OCC(=O)NC1CCCCC1O.Cl (racemic; 1)
Non-toxic: Activity [1] | Activity [2] | Activity [3] | Activity [6] | Activity [7] | Activity [8] | Activity [10] | Activity [11] | Activity [12] | Activity [13] | Activity [14] | Activity [15] | Activity [18] | Activity [19] | Activity [20] | Activity [21] | Activity [23] | Activity [25] | Activity [26] | Activity [27]
106 mg/kg: TD50 [16]
0.25 h: Time [17]
2.475: Ratio TD50/ED50 [4]
43 mg/kg: ED50 [22]
23.6 mg/kg: ED50 [9]
>21.218: Ratio TD50/ED50 [24]
Toxic: Activity [5]
